Data from PubChem BioAssay.
Records with an inconclusive call do not appear.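 How the source made its calls, unless noted: active means inhibition over a set limit, the all-compound mean plus 3 SD, in both replicate runs; inconclusive means over that limit in just one replicate run; inactive means at or under that limit in both runs.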

Tests used:
[1] = S. cerevisiae growth inhibition in permissive medium (OD615), pilot counter-assay for S. cerevisiae lifespan shortening project, permissive growth control (AID 705;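 active means growth inhibition above 25% in both replicates, a cutoff set 3 SD above the mean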); conditions: OD615, 24 h, at 10 µM, hits give high values
In short: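 Timing: 24 h exposure, 30 °C / Material: Saccharomyces cerevisiae strain carrying genetically modified DeaD replicative-lifespan system / Signal: OD at 615 nm / Compound: 10 µM single dose, 0.25% DMSO / Medium: SC raffinose/galactose permissive medium / Evaluation: reduction in yeast growth (OD615)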

[2] = S. cerevisiae growth inhibition in restrictive medium, OD615, pilot screen, restrictive growth control, yeast lifespan reduction project (AID 706;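 active means growth inhibition above a set limit, 3 SD over mean compound inhibition, in both replicates, cut at about 43% in these data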;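 further: modified DeaD lifespan yeast strain shifted to restrictive glucose medium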); conditions: OD615, 48 h, at 10 µM, hits give high values
In short: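 System: Engineered S. cerevisiae DeaD strain | Detection: OD615 | Buffer or medium: CSMM-D glucose medium | Doses: 10 µM compound, 0.25% DMSO | Timing: 4 h pre-growth plus 48 h compound exposure, 30 °C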

[3] = doxorubicin toxicity protection in MRP-1 cells – H69AR cells, CellTiter-Glo, duplicate, MRP-1 activator project, pilot screen (AID 807;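 active means viability increase at or above a cutoff of the median across tested compounds plus 3 SD, cut at about 8.5% in these data, passing the limit was not always enough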;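 further: compound pretreatment 18-22 h then 72 h combined with doxorubicin; 0% = doxorubicin alone and 100% = vehicle without doxorubicin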); conditions: H69AR viability with doxorubicin, CellTiter-Glo luminescence; at 10 µM; hits give high values
[4] = viability of HCT116 without oncogenic beta-catenin – human colon tumor cells, pilot screen (AID 823;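 active means cell viability at or below a set limit in both duplicate runs, the limit being the all-compound median minus 4 SD, cut at about 23% in these data, passing the limit was not always enough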;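 further: 0% = wells killed by 20 µM Hyamine and 100% = untreated DMSO cell wells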); conditions: HCT116 beta-catenin knockout viability, CellTiter-Glo, 60 h; at 10 µM; hits give low values
[5] = RAM pathway blockade in budding yeast – dse1pr::URA3 reporter, 5-FOA selection, pilot screen (AID 869);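 further: 0% = DMSO wells with no growth and 100% = 10 µM 1-NA-PP1 with full growth; RAM network block rescues cells from 5-FOA so hits raise OD615 growth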; conditions: S. cerevisiae dse1pr::URA3 5-FOA growth, OD615, 2 d; at 10 µM; hits give high values; strain carries analog-sensitive mutant Cbk1 kinase
[6] = RAM signaling pathway blockade in yeast – S. cerevisiae, Pdr1DBD-CYC8 efflux-inhibited sensitized strain, primary screen (AID 1298;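 active means RAM network inhibition above 8.4% in each of two replicates, 3 SD over the compound average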;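 further: 0% = DMSO untreated cells without growth and 100% = 10 µM 1-NA-PP1 full growth; higher means more yeast growth rescued from 5-FOA killing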); conditions: S. cerevisiae cbk1-as DSE1-URA3 strain, 5-FOA growth OD615, 2 d; at 50 µM; hits give high values
[7] = viability of PTEN-null HCT116 cells – cell-based, HCT116 clonal line, CellTiter-Glo, pilot screen (AID 824;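 active means viability at or below 27.92% in each of two runs, the all-compound median minus 4 SD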;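 further: 0% = 20 µM Hyamine control and 100% = vehicle cell control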); conditions: HCT116 PTEN-deleted viability, 60 h, at 10 µM, hits give low values

CCN(CC)C(=O)CSc1nnc(-c2ccccc2)n1N
inactive: growth inhibition [1] 3.57% | growth inhibition [2] -0.035% | viability increase [3] -2.74% | viability [4] 93.3% | inhibition [5] 0.76% | RAM network inhibition [6] -0.62%

O=C(NCc1ccc2c(c1)OCO2)C1CCN(c2ccc(S(=O)(=O)N3CCCC3)cc2)CC1
inactive: growth inhibition [1] -20.2% | growth inhibition [2] -1.93% | viability increase [3] -6.29% | viability [4] 65.5% | inhibition [5] 3.25% | RAM network inhibition [6] 4.72%

c1csc(CNc2ncnc3sccc23)c1
inactive: growth inhibition [1] 3.62% | growth inhibition [2] -3.59% | viability increase [3] -2% | viability [7] 62.7% | inhibition [5] 2.05% | RAM network inhibition [6] 4.4%

CCn1c(C)c2c(C)nnc(C)c2c1C
inactive: growth inhibition [1] -7.03% | growth inhibition [2] -3.61% | viability increase [3] -3.11% | viability [7] 91.5% | inhibition [5] 1.05% | RAM network inhibition [6] -0.52%

COc1cc(C(=O)NCc2ccc3c(c2)OCO3)ccc1OCc1c(C)noc1C
inactive: growth inhibition [1] 2.15% | growth inhibition [2] -2.32% | viability increase [3] -1.5% | viability [7] 95.1% | inhibition [5] 2.5% | RAM network inhibition [6] 3.79%

CC(Sc1nc2c(c(=O)n(C)c(=O)n2C)n1Cc1cc2c(cc1Cl)OCO2)C(=O)O (centres undefined)
inactive: growth inhibition [1] -10.7% | growth inhibition [2] -5.16% | viability increase [3] -0.64% | viability [7] 99.9% | inhibition [5] 1.83% | RAM network inhibition [6] 1.02%

CCOC(=O)C1CCN(S(=O)(=O)c2cc(Br)cc3c2N(C(=O)C2CC2)CC3)CC1
inactive: growth inhibition [1] -12.9% | growth inhibition [2] -13.7% | viability increase [3] -1.73% | viability [7] 96.5% | inhibition [5] 1.68% | RAM network inhibition [6] 1.38%

CCOc1cc(C2NC(=O)NC(C)=C2C(=O)OC(C)CC)cc(Br)c1O (centres undefined)
inactive: growth inhibition [1] -4.09% | growth inhibition [2] -10.5% | viability increase [3] -1.01% | viability [7] 91.2% | inhibition [5] 2.17% | RAM network inhibition [6] 2.16%

Oc1ccc(C=NCC2COc3ccccc3O2)cc1 (centres undefined)
inactive: growth inhibition [1] -7.84% | growth inhibition [2] 2.85% | viability increase [3] -5.39% | viability [7] 85.3% | inhibition [5] 1.54% | RAM network inhibition [6] -2.56%

CCOc1ccc(S(=O)(=O)N(C)c2ccc(OCC(=O)Nc3ccc4[nH]c(=O)[nH]c4c3)cc2)cc1
inactive: growth inhibition [1] -7.61% | growth inhibition [2] -11.1% | viability increase [3] -4.94% | viability [7] 94.1% | inhibition [5] 0.8% | RAM network inhibition [6] 7.12%

CCCCC1CC(CSc2ncn[nH]2)OC1=O (centres undefined)
inactive: growth inhibition [1] -11.3% | growth inhibition [2] -7.68% | viability increase [3] 1.38% | viability [7] 98% | inhibition [5] 1.21% | RAM network inhibition [6] 0.01%

CCOC(=O)N1CCN(C(=O)CN(c2cccc(C)c2)S(=O)(=O)c2ccccc2)CC1
inactive: growth inhibition [1] -9.07% | growth inhibition [2] -2.69% | viability increase [3] -2.44% | viability [7] 97.8% | inhibition [5] -0.31% | RAM network inhibition [6] 0.62%

CCN1CCN(CCNC(=O)C2CCCN(Cc3nc(-c4cccc(Cl)c4)oc3C)C2)CC1 (centres undefined)
inactive: growth inhibition [1] -9.33% | growth inhibition [2] -13.1% | viability increase [3] -6.96% | viability [7] 35% | inhibition [5] -1.05% | RAM network inhibition [6] 0.71%

CCCCS(=O)CC(CS(=O)CCCC)OC(=O)c1ccc(C)cc1 (centres undefined)
inactive: growth inhibition [1] -10.6% | growth inhibition [2] -7.7% | viability increase [3] -1.14% | viability [7] 96.3% | inhibition [5] 1.73% | RAM network inhibition [6] 0.87%

CC(C)(Oc1ccc(Cl)cc1)C(=O)Nc1ncccn1
inactive: growth inhibition [1] -5.31% | growth inhibition [2] -3.56% | viability increase [3] -2.32% | viability [7] 101% | inhibition [5] 1.61% | RAM network inhibition [6] 2.05%

COc1ccc(NC2CS(=O)(=O)CC2NCc2ccco2)cc1 (centres undefined)
inactive: growth inhibition [1] 3.62% | growth inhibition [2] -15.4% | viability increase [3] -4.04% | viability [7] 96.2% | inhibition [5] 1.94% | RAM network inhibition [6] 4.2%

COc1ccc(Oc2coc3c(CN(C)C)c(O)ccc3c2=O)cc1
inactive: growth inhibition [1] -5.32% | growth inhibition [2] -12.9% | viability increase [3] -7.46% | viability [7] 95.3% | inhibition [5] 0.075% | RAM network inhibition [6] -0.21%

O=C(Nc1cccnc1)c1ccc(CN2CCc3ccccc3C2)cc1
inactive: growth inhibition [1] -3.88% | growth inhibition [2] -5.93% | viability increase [3] -2.11% | viability [7] 93.3% | inhibition [5] 2.54% | RAM network inhibition [6] 2.06%

O=C1C(=O)N(CCCn2ccnc2)C(c2cccnc2)/C1=C(/O)c1ccc(Br)cc1 (centres undefined)
inactive: growth inhibition [1] -7.97% | growth inhibition [2] 7.01% | viability increase [3] -0.15% | viability [7] 104% | inhibition [5] 1.9% | RAM network inhibition [6] 4%
